The record followed here is ChEMBL document CHEMBL1122329, “Synthesis and antianxiety activity of (omega-piperazinylalkoxy)indan derivatives” (J Med Chem, 1983).

Type in all cases: functional
Assay [1] deals with Mus musculus. Put plainly: Anti-morphine activity against morphine-induced Straub''s tail reaction in mice expressed as % inhibition at 25 mg/kg peroral administration. To be noted: route oral. The method in brief: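 Six mice per group received test compounds orally 1 h before morphine (20 mg/kg ip). Straub's tail reaction was scored as the index of morphine's CNS stimulant action.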

Assay [2] has as its system Mus musculus. Put plainly: Anti-morphine activity against the morphine-induced Straub's tail reaction in mice on peroral administration. To be noted: po. In a few lines: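 Mice, six per group, dosed orally with test compound 1 h before morphine (20 mg/kg ip); Straub's tail reaction scored as index of morphine CNS stimulation.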
Assay [3] relates to Mus musculus. Put plainly: Anti-fighting potency against foot shock induced fighting behavior in mice expressed as % inhibition at 25 mg/kg peroral administration. To be noted: route oral.
For assay [4], the system named is Mus musculus. Briefly: Antifighting potency against the foot shock induced fighting behavior in mice on peroral administration. The settings on record: po.
For assay [5], the system named is Mus musculus. Briefly: Evaluated for hypothermic activity in mice at 30 mg/kg on peroral administration. The settings on record: route oral. The method in brief:
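Six mice per group were dosed orally 1 h before testing. Rectal temperature was read with an electronic thermometer. Results are given as degrees of hypothermia (Δt °C) versus an untreated group.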

For assay [6], the system named is Mus musculus. Briefly: Cataleptogenic action in mice on peroral administration. To be noted: po. In a few lines: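 Six mice per group were dosed orally 1 h before testing. Forepaws were placed on a horizontal steel bar to force an abnormal posture. Holding the posture over 30 s counted as catalepsy. ED50 was the dose giving catalepsy in 50% of animals, with 95% confidence limits.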

In a further assay the test system is Rattus norvegicus. Put plainly: Evaluated for neuroleptic-like property using anti-methamphetamine test in rats on peroral administration. The settings on record: po. The method in brief:
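Groups of six rats were dosed orally, then given methamphetamine 5 mg/kg ip 1 h later. Stereotypy was scored 0–4: sleep/eyes closed 0, motionless/eyes open 1, moving around cage 2, sniffing 3, continuous licking or gnawing 4. ED50 was the dose halving mean score versus controls, with 95% confidence limits.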

For assay [7], the system named is Mus musculus. Briefly: Evaluated for muscle-relaxant action in mice on peroral administration. To be noted: po. In a few lines: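 Traction test: mice, eight per group, dosed orally; 1 h later forepaws placed on horizontal wire bar 30 cm high; failure to bring hind feet onto wire within 5 s counted as muscle relaxation.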

For the compound `Cl.Cl.FC(F)(F)c1cccc(N2CCN(CCCCOc3ccc4c(c3)CCC4)CC2)c1`, the inhibition in vivo at 25 mg/kg in the assay with Mus musculus [1] stood at 100%; with Mus musculus [3] it was 8%. Moreover, the ED50 in the assay on Mus musculus [2] was 12.5 mg/kg.

`c1ccc(N2CCN(CCCOc3cccc4c3CCC4)CC2)cc1`: the values for the inhibition in vivo at 25 mg/kg with Mus musculus [1] and with Mus musculus [3] were 33% and 0%, respectively.

As to `Fc1cc2c(cc1OCCCCN1CCN(c3ccccc3)CC1)CCC2`, the results for the inhibition in vivo at 25 mg/kg in the assay with Mus musculus [1] and in the assay on Mus musculus [3] were 79% and 33%, respectively.

With `Clc1cccc(N2CCN(CCCCOc3ccc4c(c3)CCC4)CC2)c1`, the inhibition in vivo at 25 mg/kg came to 0% in the assay on Mus musculus [1] and 37% with Mus musculus [3].

`COc1cc2c(cc1OCCCN1CCN(c3ccc(F)cc3)CC1)CCC2`: the inhibition in vivo at 25 mg/kg with Mus musculus [1] and with Mus musculus [3] was 100% each time.

`O=[N+]([O-])c1ccccc1N1CCN(CCCOc2ccc3c(c2)CCC3)CC1`: the inhibition in vivo at 25 mg/kg in the assay on Mus musculus [1] was determined as 43%; in the assay with Mus musculus [3], 8%.

Consider `Fc1ccc(N2CCN(CCCCOc3ccc4c(c3)CCC4)CC2)cc1`, for which the inhibition in vivo at 25 mg/kg in the assay on Mus musculus [1] was 100%; with Mus musculus [3], 70%.

For `Clc1cc(Cl)cc(N2CCN(CCCCOc3ccc4c(c3)CCC4)CC2)c1`, the inhibition in vivo at 25 mg/kg in the assay with Mus musculus [1] and in the assay on Mus musculus [3] was 0% each time.

For the compound `COc1cc2c(cc1OCCCN1CCN(c3cccc(Cl)c3)CC1)CCC2.Cl.Cl.Cl`, the results for the inhibition in vivo at 25 mg/kg with Mus musculus [1] and in the assay with Mus musculus [3] were 98% and 67%, respectively. Also, the values for the ED50 with Mus musculus [2] and in the assay with Mus musculus [4] were 11.3 mg/kg and 15.9 mg/kg, respectively.

Turning to `Cl.Cl.Cl.Clc1cc2c(cc1OCCCN1CCN(c3ccccc3)CC1)CCC2`, the inhibition in vivo at 25 mg/kg with Mus musculus [1] turned out to be 82%; in the assay on Mus musculus [3], 58%. Besides, the ED50 is 22 mg/kg with Mus musculus [2] and 21 mg/kg with Mus musculus [4].

With `c1ccc(N2CCN(CCCCCOc3ccc4c(c3)CCC4)CC2)cc1`, the results for the inhibition in vivo at 25 mg/kg in the assay on Mus musculus [1] and in the assay with Mus musculus [3] were 25% and 27%, respectively.

`CN1C(=O)CN=C(c2ccccc2)c2cc(Cl)ccc21` [DIAZEPAM]: the Delta t with Mus musculus [5] was -0.1. For the same compound, the ED50 with Mus musculus [6] is more than 30 mg/kg; with Mus musculus [2], 1.2 mg/kg; in the assay on Mus musculus [4], 1.6 mg/kg; in the assay on Rattus norvegicus it was more than 30 mg/kg; in the assay on Mus musculus [7], 4.8 mg/kg.

Regarding `Clc1ccc(N2CCN(CCCOc3cc4c(cc3Cl)CCC4)CC2)cc1`, the inhibition in vivo at 25 mg/kg worked out at 36% with Mus musculus [1] and 33% with Mus musculus [3].

Consider `Cc1cc2c(cc1OCCCN1CCN(c3ccc(F)cc3)CC1)CCC2`, for which the inhibition in vivo at 25 mg/kg was 31% in the assay on Mus musculus [1] and 50% in the assay on Mus musculus [3].

`O=[N+]([O-])c1ccc(N2CCN(CCCOc3ccc4c(c3)CCC4)CC2)cc1`: the inhibition in vivo at 25 mg/kg in the assay with Mus musculus [1] was 26%; with Mus musculus [3] it was 0%.

As for `CCC1CCc2ccc(OCCCN3CCN(c4ccc(F)cc4)CC3)cc21` (stereo not drawn), the inhibition in vivo at 25 mg/kg in the assay on Mus musculus [1] came to 44%; in the assay on Mus musculus [3], 67%.

With `COc1ccc(N2CCN(CCCCOc3ccc4c(c3)CCC4)CC2)cc1`, the inhibition in vivo at 25 mg/kg came out at 14% in the assay with Mus musculus [1] and 17% in the assay with Mus musculus [3].

For `c1ccc(C2CCc3ccc(OCCCN4CCN(c5ccccc5)CC4)cc32)cc1` (stereo not drawn), the inhibition in vivo at 25 mg/kg with Mus musculus [1] was 34%; in the assay on Mus musculus [3] it was 0%.

For the compound `Fc1cccc(N2CCN(CCCCOc3ccc4c(c3)CCC4)CC2)c1`, the inhibition in vivo at 25 mg/kg in the assay on Mus musculus [1] is 17%; in the assay with Mus musculus [3] it was 15%.

In the case of `COc1ccccc1N1CCN(CCCCOc2ccc3c(c2)CCC3)CC1`, the figures for the inhibition in vivo at 25 mg/kg in the assay with Mus musculus [1] and in the assay with Mus musculus [3] were 42% and 33%, respectively.

`O=[N+]([O-])c1cc2c(cc1OCCCN1CCN(c3ccccc3)CC1)CCC2`: the inhibition in vivo at 25 mg/kg in the assay on Mus musculus [1] was 24%; in the assay on Mus musculus [3], 67%.

With `Oc1cc2c(cc1OCCCN1CCN(c3cccc(Cl)c3)CC1)CCC2`, the inhibition in vivo at 25 mg/kg in the assay on Mus musculus [1] turned out to be 29%; in the assay on Mus musculus [3] it was 0%.

`Clc1cccc(N2CCN(CCCOc3ccc4c(c3)CCC4)CC2)c1`: the inhibition in vivo at 25 mg/kg with Mus musculus [1] and with Mus musculus [3] was 83% in each case.

As to `FC(F)(F)c1cccc(N2CCN(CCCCCOc3ccc4c(c3)CCC4)CC2)c1`, the inhibition in vivo at 25 mg/kg in the assay with Mus musculus [1] came out at 66%; in the assay on Mus musculus [3] it was 33%.

In the case of `Cl.Cl.Cl.Fc1ccc(N2CCN(CCCOc3cc4c(cc3Cl)CCC4)CC2)cc1`, the inhibition in vivo at 25 mg/kg came out at 100% in the assay on Mus musculus [1] and 83% in the assay on Mus musculus [3]. The results for the ED50 with Mus musculus [2] and with Mus musculus [4] were 11.5 mg/kg and 14.3 mg/kg, respectively.

For `Fc1cc2c(cc1OCCCN1CCN(c3cccc(Cl)c3)CC1)CCC2`, the inhibition in vivo at 25 mg/kg with Mus musculus [1] and in the assay on Mus musculus [3] was 92% each time.

For orientation: inhibition in vivo means the relative decrease from the control value, in per cent. A higher inhibition in vivo goes with strong suppression. By ED50 is commonly meant the dose that gives a 50% effect, or the effect in half of the subjects. Read a low ED50 as an effect at a small dose.
